Results as given in publication PMC6467287 (Bioorganic & medicinal chemistry letters, 2018).
One block for each molecule: values may come before it.

Tests used:
[1] = system: DUBs (decomposition of high molecular weight ubiquitinated proteins, HMW-Ub) in HEK 293T cell lysates; type: biochemical; settings: for stabilization of the HMW-Ub pool (in words): HEK 293T HA-Ub lysates, 37 °C; for DUB inhibitory activity, SAR statement in words: ring B amine modification; for increase of inhibitory potency (factor): relative to C4
[2] = system: trypsin; experiment: Trypsin-catalyzed hydrolysis of diarylcarbonates; type: biochemical
Outline: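 The diarylcarbonate served as substrate for trypsin. Hydrolysis velocity was measured across substrate concentrations, and Km and kcat were derived from the velocity versus substrate concentration plot.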

[3] = biological target: T1, SENP6 (Homo sapiens, UniProt Q9GZR1); experiment: SENP6-catalyzed deSUMOylation of RanGap; type: biochemical; settings: 30 min at room temperature with inhibitor
T1 sequence (Q9GZR1 628-1112): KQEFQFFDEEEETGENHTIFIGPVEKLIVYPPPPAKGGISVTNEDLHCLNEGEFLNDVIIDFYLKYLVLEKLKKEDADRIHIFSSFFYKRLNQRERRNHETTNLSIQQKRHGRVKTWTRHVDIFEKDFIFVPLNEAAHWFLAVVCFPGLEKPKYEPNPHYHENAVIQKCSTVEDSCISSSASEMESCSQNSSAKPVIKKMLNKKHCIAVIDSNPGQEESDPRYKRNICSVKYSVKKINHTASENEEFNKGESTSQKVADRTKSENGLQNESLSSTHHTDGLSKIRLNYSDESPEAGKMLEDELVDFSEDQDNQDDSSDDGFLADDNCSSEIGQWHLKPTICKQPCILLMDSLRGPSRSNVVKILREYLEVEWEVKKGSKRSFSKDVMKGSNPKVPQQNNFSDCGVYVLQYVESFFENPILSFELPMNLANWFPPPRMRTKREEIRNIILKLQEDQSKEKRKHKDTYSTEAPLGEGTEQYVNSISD
Outline: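 His6-tagged SENP6 catalytic domain (aa 628-1112, 200 nM) was preincubated with test compound for 30 min at room temperature. SUMOylated His6-RanGap1 catalytic domain (aa 418-588, 3 μM) was then added for 10 min at 37 °C. Reactions were quenched in Laemmli buffer, resolved by SDS-PAGE and blotted with anti-His6 antibody.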

[4] = system: K562 leukemia cells; experiment: Effects on K562 leukemia cells; type: cell-based; settings: for accumulation of K48-linked HMW-Ub / Bcr-Abl level: 50 μM, 2 h; for Bcr-Abl level: anti-Abl immunoblot
Outline: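 K562 cells were treated with test compound (50 μM, 2 h) and immunoblotted for K48-linked ubiquitin and for Bcr-Abl (anti-Abl); Bcr-Abl was also tested over a dose range. For the bortezomib series, cells got test compound (50 μM) with or without bortezomib (6 μM) for 4 h. Lysates were sonicated in SDS before PAGE. Cell cycle was read by FACS, scoring G1 and sub-G1 (apoptotic) cells.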

[5] = system: endogenous K48-linked HMW ubiquitin pool in untransfected HEK 293T lysates; type: biochemical; settings: read-out: EC50 for stabilization of the endogenous K48-linked HMW ubiquitin pool
[6] = system: 26S proteasome (flux through the ubiquitin-proteasome system); experiment: G76VUb-GFP assay in HEK 293T cells; type: cell-based; settings: HEK 293T cells expressing G76VUb-GFP
[7] = system: N/N=C/NCc1ccc(OC(=O)Oc2ccc3ccccc3c2)cc1; experiment: purified protein, by the assay type; settings: other: chymotrypsin; 37.0 °C
[8] = system: NCc1ccc(OC(=O)Oc2ccc3ccccc3c2)cc1; experiment: purified protein, by the assay type; settings: other: chymotrypsin; 37.0 °C
[9] = system: MCF7 breast cancer cells; experiment: Effects on MCF7 cells; type: cell-based; settings: for cytotoxicity of C17 hydrolysis products: viability of MCF7 cells
[10] = biological target: USP9x (Homo sapiens, UniProt Q93008); experiment: Time-dependent inhibition of recombinant USP9x; type: biochemical; settings: read-out: kon of commercially available DUB inhibitors (range)
Chain of USP9x (Q93008 whole entry, species assumed): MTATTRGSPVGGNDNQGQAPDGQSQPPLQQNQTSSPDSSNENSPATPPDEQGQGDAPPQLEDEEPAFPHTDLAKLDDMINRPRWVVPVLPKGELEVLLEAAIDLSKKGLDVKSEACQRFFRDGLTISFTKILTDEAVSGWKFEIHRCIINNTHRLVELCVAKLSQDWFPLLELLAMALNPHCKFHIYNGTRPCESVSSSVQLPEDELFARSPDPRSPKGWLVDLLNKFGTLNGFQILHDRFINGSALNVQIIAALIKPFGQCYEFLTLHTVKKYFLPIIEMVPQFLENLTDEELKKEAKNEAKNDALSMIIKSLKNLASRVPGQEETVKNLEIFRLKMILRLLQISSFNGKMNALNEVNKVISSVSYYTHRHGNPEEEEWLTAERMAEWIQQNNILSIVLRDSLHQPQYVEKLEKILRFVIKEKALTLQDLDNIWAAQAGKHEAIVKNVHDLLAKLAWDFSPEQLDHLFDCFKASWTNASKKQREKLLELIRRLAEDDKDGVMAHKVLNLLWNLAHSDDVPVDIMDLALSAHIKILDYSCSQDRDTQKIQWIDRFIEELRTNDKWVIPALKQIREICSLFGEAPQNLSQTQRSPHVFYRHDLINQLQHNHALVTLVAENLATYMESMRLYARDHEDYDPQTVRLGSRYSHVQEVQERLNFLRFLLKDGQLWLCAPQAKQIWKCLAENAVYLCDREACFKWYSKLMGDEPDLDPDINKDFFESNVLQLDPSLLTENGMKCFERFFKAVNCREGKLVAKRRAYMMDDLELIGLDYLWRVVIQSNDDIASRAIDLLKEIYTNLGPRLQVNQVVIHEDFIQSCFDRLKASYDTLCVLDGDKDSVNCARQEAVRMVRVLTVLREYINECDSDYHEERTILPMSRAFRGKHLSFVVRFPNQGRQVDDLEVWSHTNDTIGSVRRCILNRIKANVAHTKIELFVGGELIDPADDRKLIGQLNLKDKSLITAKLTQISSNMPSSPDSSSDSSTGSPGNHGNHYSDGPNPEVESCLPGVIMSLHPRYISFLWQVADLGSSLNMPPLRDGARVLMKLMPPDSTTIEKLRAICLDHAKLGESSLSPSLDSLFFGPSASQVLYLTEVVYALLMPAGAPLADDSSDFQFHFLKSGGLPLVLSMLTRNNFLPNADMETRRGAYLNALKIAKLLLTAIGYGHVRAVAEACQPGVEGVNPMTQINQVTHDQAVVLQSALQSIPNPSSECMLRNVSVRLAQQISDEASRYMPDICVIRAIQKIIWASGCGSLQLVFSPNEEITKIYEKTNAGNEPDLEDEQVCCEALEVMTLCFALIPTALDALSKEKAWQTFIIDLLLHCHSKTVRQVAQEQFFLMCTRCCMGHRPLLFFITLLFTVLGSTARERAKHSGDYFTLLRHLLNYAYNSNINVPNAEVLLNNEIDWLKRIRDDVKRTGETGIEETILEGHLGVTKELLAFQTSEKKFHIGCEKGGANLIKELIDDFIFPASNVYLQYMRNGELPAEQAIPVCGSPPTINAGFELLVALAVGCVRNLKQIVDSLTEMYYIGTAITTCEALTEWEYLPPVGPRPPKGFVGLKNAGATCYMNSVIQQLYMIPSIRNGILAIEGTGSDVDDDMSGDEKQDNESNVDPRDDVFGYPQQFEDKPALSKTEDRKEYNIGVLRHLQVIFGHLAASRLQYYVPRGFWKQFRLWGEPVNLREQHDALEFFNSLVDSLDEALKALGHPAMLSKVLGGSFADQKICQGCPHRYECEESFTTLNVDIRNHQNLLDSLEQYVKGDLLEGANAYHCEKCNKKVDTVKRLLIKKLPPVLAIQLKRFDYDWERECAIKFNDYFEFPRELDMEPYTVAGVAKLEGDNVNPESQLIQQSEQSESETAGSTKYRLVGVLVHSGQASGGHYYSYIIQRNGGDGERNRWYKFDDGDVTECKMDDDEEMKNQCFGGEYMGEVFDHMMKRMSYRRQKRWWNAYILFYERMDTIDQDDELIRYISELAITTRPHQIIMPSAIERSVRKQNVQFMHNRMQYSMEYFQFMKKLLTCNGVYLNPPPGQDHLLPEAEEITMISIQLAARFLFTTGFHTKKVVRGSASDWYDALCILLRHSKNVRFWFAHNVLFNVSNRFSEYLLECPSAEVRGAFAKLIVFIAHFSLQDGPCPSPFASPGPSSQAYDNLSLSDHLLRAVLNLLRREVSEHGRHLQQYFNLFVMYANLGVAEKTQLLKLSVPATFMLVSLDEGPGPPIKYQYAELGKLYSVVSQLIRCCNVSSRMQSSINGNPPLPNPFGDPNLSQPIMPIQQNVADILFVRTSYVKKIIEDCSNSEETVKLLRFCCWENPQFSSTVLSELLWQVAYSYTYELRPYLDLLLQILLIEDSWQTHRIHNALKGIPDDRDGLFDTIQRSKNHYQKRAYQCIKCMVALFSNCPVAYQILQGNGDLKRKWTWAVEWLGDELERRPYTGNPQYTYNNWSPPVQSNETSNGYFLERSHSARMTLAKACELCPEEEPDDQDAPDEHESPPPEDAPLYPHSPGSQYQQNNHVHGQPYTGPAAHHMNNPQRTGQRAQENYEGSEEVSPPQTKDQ

[11] = biological target: DUBs (USP9x, USP19, USP7/8, USP28/15, UCHL5, UCHL3, UCHL1) in HEK 293T cell lysates (Homo sapiens, UniProt Q93009); experiment: HA-Ub-VS activity profiling of HEK 293T cell lysates; type: biochemical; settings: HEK 293T cell lysate
Chain of DUBs (USP9x, USP19, USP7/8, USP28/15, UCHL5, UCHL3, UCHL1) in HEK 293T cell lysates (Homo sapiens, UniProt Q93009) (Q93009 whole entry): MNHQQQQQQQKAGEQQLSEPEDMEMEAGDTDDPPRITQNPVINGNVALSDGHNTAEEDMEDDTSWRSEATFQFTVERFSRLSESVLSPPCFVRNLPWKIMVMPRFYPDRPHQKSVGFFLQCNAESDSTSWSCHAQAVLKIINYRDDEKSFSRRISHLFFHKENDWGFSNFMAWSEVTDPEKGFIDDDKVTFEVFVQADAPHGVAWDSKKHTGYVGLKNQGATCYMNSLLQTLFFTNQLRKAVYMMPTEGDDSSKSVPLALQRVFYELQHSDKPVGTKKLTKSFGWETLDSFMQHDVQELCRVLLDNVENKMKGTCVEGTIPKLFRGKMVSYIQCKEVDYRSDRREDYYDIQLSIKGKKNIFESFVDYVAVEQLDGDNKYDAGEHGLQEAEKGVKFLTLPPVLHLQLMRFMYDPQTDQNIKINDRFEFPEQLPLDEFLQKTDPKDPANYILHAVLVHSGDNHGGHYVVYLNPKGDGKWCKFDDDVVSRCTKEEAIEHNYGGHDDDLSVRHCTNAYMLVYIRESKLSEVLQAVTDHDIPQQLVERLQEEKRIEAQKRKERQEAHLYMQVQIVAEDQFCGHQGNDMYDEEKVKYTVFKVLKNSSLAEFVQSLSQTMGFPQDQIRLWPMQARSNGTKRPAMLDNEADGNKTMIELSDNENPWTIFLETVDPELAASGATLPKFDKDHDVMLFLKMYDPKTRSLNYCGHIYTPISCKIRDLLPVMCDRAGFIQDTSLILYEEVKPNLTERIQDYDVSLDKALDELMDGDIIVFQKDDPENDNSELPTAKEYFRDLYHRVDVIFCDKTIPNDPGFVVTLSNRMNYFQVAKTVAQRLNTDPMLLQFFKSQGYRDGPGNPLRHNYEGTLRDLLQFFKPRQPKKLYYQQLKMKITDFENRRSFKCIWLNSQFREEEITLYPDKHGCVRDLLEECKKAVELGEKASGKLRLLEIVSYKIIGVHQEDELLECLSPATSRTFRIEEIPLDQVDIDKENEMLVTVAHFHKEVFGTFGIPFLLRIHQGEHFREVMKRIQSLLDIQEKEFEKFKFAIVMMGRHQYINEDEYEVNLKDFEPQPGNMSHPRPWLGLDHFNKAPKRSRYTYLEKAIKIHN
Outline: (§1)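 HEK 293T lysate (1.5 mg/ml) was treated with test compound (25 μM) or DMSO, then HA-Ub-VS (1.5 μM) was added, or both were added together. Timed aliquots were anti-HA blotted. For the dilution test, lysate (15 mg/ml) was preincubated with compound (250 μM) for 30 min, diluted tenfold, then given HA-Ub-VS (1.5 μM). USP7 was read by anti-USP7 blot as the probe-shifted band.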

[12] = system: DUBs (USP9x, USP19, USP7/8, USP28/15, UCHL5, UCHL3, UCHL1) in HEK 293T cell lysates; experiment: as above; type: biochemical
Outline: as §1

Molecule: NCc1ccc(NC(=O)Oc2ccccc2)cc1 [C8]
stabilization of the HMW-Ub pool (in words) [1]: did not stabilize

inhibition of SENP6-catalyzed deSUMOylation of RanGap [3]: failed to inhibit
Molecule: N/N=C/NCc1ccc(OC(=O)Oc2ccc3ccccc3c2)cc1 [C22]
kcat as substrate [2]: 0.001 s⁻¹ | DUB inhibitory activity, SAR statement in words [1]: efficacious

inhibition of SENP6-catalyzed deSUMOylation of RanGap [3]: failed to inhibit
Molecule: NCc1ccc(OC(=O)Oc2ccc(Br)cc2)cc1 [C15]
accumulation of K48-linked HMW-Ub [4]: caused the accumulation | Bcr-Abl level [4]: decrease | EC50 [5]: < 50 µM | increase of inhibitory potency (factor) [1]: approximately 10 | GFP fluorescence in G76VUb-GFP assay [6]: failed to increase

Molecule: CC(C)(C)CNCc1ccc(OC(=O)Oc2ccc3ccccc3c2)cc1 [C20]
DUB inhibitory activity, SAR statement in words [1]: Inhibitory activity was retained

Molecule: chymotrypsin (Bos taurus)
Km [7]: 1 µM | kcat [7]: 0.03 s⁻¹ | Km [8]: 1 µM | kcat [8]: 0.03 s⁻¹

Molecule: CC(C)CNCc1ccc(OC(=O)Oc2ccc3ccccc3c2)cc1 [C21]
DUB inhibitory activity, SAR statement in words [1]: somewhat deleterious

Molecule: CC(C)(C)OC(=O)NCc1ccc(OC(=O)Oc2ccc3ccccc3c2)cc1 [C19]
DUB inhibitory activity, SAR statement in words [1]: Inhibitory activity was not recovered

Molecule: CC(C)(C)OC(=O)NCc1ccc(OC(=O)Oc2ccc(Cl)cc2)cc1 [C23]
DUB inhibitory activity, SAR statement in words [1]: Inhibitory activity was not recovered

Molecule: CC(C)(C)OC(=O)NCc1ccc(OC(=O)Oc2ccccc2)cc1 [C3]
DUB inhibitory activity, SAR statement in words [1]: activity was lost

Molecule: CC(C)C[C@H](NC(=O)[C@H](Cc1ccccc1)NC(=O)c1cnccn1)B(O)O [bortezomib, reference compound]
stabilization of the HMW-Ub pool (in words) [1]: failed to stabilize | GFP fluorescence in G76VUb-GFP assay [6]: significantly increased

Molecule: NCc1ccc(OC(=O)Oc2cccc3ccccc23)cc1 [C18]
accumulation of K48-linked HMW-Ub [4]: caused the accumulation | Bcr-Abl level [4]: decrease | EC50 [5]: < 50 µM | GFP fluorescence in G76VUb-GFP assay [6]: failed to increase

Molecule: O=C1/C(=C/c2ccc([N+](=O)[O-])cc2)CS(=O)(=O)C/C1=C\c1ccc([N+](=O)[O-])cc1 [G5, G5 isopeptidase inhibitor 1, reference compound]
stabilization of the HMW-Ub pool (in words) [1]: stabilized | GFP fluorescence in G76VUb-GFP assay [6]: No significant increase

Molecule: NCc1ccc(OC(=O)Nc2ccccc2)cc1 [C7]
stabilization of the HMW-Ub pool (in words) [1]: did not stabilize

Molecule: Oc1ccc2ccccc2c1 [2-naphthol]
cytotoxicity of C17 hydrolysis products [9]: not cytotoxic

kon [10]: 49 to 140 M⁻¹ s⁻¹
Molecule: Cc1ccc(/C=C2\CNC/C(=C\c3ccc(C)cc3)C2=O)cc1 [NSC-632839]

inhibition of USP7 (anti-USP7 immunoblot after HA-UbVS) [11]: inhibition of USP7 was confirmed | accumulation of soluble HMW-Ub ([9]; MCF7 cells, 50 μM, 4 h): caused the accumulation
Molecule: NCc1ccc(OC(=O)Oc2ccc3ccccc3c2)cc1 [C17]
kcat as substrate [2]: 0.02 s⁻¹ | accumulation of K48-linked HMW-Ub [4]: caused the accumulation | Bcr-Abl level [4]: decrease | G1 and apoptotic (sub G1) cells ([4]; 24 h incubation, FACS): dose-dependent increase | Bcr-Abl degradation in the presence of bortezomib ([4]; C17 50 μM, bortezomib 6 μM, 4 h): did not prevent | HA-Ub-VS labeling of DUB bands ([12]; compound (25 μM) and HA-Ub-VS (1.5 μM) added simultaneously): no inhibition of DUB labeling was observed | HA-Ub-VS labeling of DUB bands ([12]; lysate treated with compound (25 μM) followed by HA-Ub-VS (1.5 μM)): decreasing the labeling of all the bands | HA-Ub-VS labeling of DUB bands ([12]; pre-incubated with compound (250 μM) 30 min, diluted 10-fold before HA-Ub-VS): labeling was reduced | EC50 [5]: < 50 µM | Mdm2 levels ([9]; MCF7 cells, 4 h): decreased | p21/WAF1 levels ([9]; MCF7 cells, 4 h): robust increase | p53 levels ([9]; MCF7 cells, 4 h): concomitant increase | cell viability ([9]; MCF7 cells, treated every 24 h, 72 h, Alamar Blue): cell viability decreased | GFP fluorescence in G76VUb-GFP assay [6]: failed to increase

Molecule: Cc1cc(C(=O)CN2CCCC2)c(C)n1-c1ccc(F)cc1 [IU1, reference compound]
stabilization of the HMW-Ub pool (in words) [1]: little effect

Molecule: O=C(Oc1ccccc1)Oc1ccc(CNCc2ccc(Cl)cc2)cc1 [C5]
DUB inhibitory activity, SAR statement in words [1]: retained DUB inhibitory activity

inhibition of SENP6-catalyzed deSUMOylation of RanGap [3]: failed to inhibit
Molecule: NCc1ccc(OC(=O)Oc2ccc(Cl)cc2)cc1 [C14]
accumulation of K48-linked HMW-Ub [4]: caused the accumulation | Bcr-Abl level [4]: decrease | EC50 [5]: < 50 µM | increase of inhibitory potency (factor) [1]: approximately 10 | GFP fluorescence in G76VUb-GFP assay [6]: failed to increase

Molecule: NCc1ccc(O)cc1 [4-aminomethylphenol]
cytotoxicity of C17 hydrolysis products [9]: not cytotoxic
